Test results from ChEMBL document CHEMBL3784931, “Synthesis and evaluation of novel angiotensin II receptor 1 antagonists as anti-hypertension drugs” (Bioorg Med Chem, 2016).

Tests used:
[1] = molecular target: T1, Type-1 angiotensin II receptor A (Rattus norvegicus, UniProt P25095); test: Displacement of [125I]-Ang II from Angiotensin 2 type-1A receptor in rat vascular smooth muscle cells after 150 mins by gamma counting method
T1 sequence (P25095 whole entry): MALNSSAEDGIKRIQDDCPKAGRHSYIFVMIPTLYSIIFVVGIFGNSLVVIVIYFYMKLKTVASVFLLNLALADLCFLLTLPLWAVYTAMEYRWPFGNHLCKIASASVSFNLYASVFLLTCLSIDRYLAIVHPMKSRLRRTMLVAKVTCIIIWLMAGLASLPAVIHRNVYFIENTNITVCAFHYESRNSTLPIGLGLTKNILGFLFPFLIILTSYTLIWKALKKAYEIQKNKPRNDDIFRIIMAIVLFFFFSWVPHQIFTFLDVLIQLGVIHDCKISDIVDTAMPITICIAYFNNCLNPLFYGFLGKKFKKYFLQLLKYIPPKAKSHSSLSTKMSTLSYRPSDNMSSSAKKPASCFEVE
How it was run: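 Rat vascular smooth muscle cells (passages 3–6) were seeded at 10⁶ cells/well and grown at 37 °C in 5% CO₂. Nonspecific binding was taken with 1 µM Ang II. Cells were washed three times, lysed 10 min in 0.1 M NaOH, and bound radioactivity was gamma counted.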

Rattus norvegicus [2] = test: Antihypertensive activity in spontaneous hypertensive rat model assessed as mean blood pressure at 10 mg/kg, po administered for 2 hrs; assay type: functional
How it was run: (§1)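 Male SHRs were randomized, n = 6 per group. Compound was suspended in DMSO/oleic acid (1:4) and given by oral gavage; vehicle controls got the same volume of solvent. SBP and DBP were recorded in conscious animals by noninvasive tail-artery manometry. MBP = (SBP − DBP)/3 + DBP. Data are mean ± SEM, with p < 0.05 taken as significant.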

Rattus norvegicus [3] = test: Antihypertensive activity in spontaneous hypertensive rat model assessed as mean blood pressure at 15 mg/kg, po administered for 2 hrs; assay type: functional; how it was run: as §1
[4] = Tmax in Wistar rat plasma at 10 mg/kg, po after 0.5 to 72 hrs by HPLC analysis; assay type: ADME, organism-based
How it was run: (§2)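 Wistar rats got an oral dose. Venous blood (0.5 mL) was taken predose and at 0.5, 1, 2, 4, 6, 8, 12, 24, 48 and 72 h, and plasma was spun 4000 × g, 4 °C, 10 min. Samples with internal standard were acetonitrile-precipitated, filtered and run on C18 reverse-phase HPLC with UV detection. Calibration used weighted regression of peak height ratio.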

[5] = Cmax in Wistar rat plasma at 10 mg/kg, po after 0.5 to 72 hrs by HPLC analysis; assay type: ADME, organism-based; parameters: dose 10 mg/kg, route oral; how it was run: as §2
[6] = Elimination rate constant in Wistar rat plasma at 10 mg/kg, po after 0.5 to 72 hrs by HPLC analysis; assay type: ADME, organism-based; how it was run: as §2
[7] = Terminal half life in Wistar rat plasma at 10 mg/kg, po after 0.5 to 72 hrs by HPLC analysis; assay type: ADME, organism-based; details: read-out: beta t1/2 (converted); how it was run: as §2
[8] = AUC (0 to 72 hrs) in Wistar rat plasma at 10 mg/kg, po by HPLC analysis; assay type: ADME, organism-based; parameters: dose 10 mg/kg, time < 72 hr, route oral; how it was run: as §2
[9] = Tmax in Wistar rat heart at 10 mg/kg, po after 0.5 to 72 hrs by HPLC analysis; assay type: ADME, organism-based
How it was run: (§3)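 Wistar rats were dosed orally and killed by abdominal aorta transection at 0.5, 1, 2, 4, 6, 8, 12, 24, 48 and 72 h. Organs were excised at once, minced and homogenized at 4 °C in normal saline to a 25% (w/v) homogenate. After spinning at 3000 × g, 4 °C, 10 min, supernatants were analysed by HPLC. Values are mean ± SEM, n = 5 per point.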

[10] = Cmax in Wistar rat heart at 10 mg/kg, po after 0.5 to 72 hrs by HPLC analysis; assay type: ADME, organism-based; parameters: dose 10 mg/kg, route oral; how it was run: as §3
[11] = Elimination rate constant in Wistar rat heart at 10 mg/kg, po after 0.5 to 72 hrs by HPLC analysis; assay type: ADME, organism-based; how it was run: as §3
[12] = Terminal half life in Wistar rat heart at 10 mg/kg, po after 0.5 to 72 hrs by HPLC analysis; assay type: ADME, organism-based; details: read-out: beta t1/2 (converted); how it was run: as §3
Heart = test: AUC (0 to 72 hrs) in Wistar rat heart at 10 mg/kg, po by HPLC analysis; assay type: ADME, organism-based; parameters: time < 72 hr, dose 10 mg/kg, route oral; details: in vivo; how it was run: as §3
[13] = Tmax in Wistar rat liver at 10 mg/kg, po after 0.5 to 72 hrs by HPLC analysis; assay type: ADME, organism-based; how it was run: as §3
[14] = Cmax in Wistar rat liver at 10 mg/kg, po after 0.5 to 72 hrs by HPLC analysis; assay type: ADME, organism-based; parameters: dose 10 mg/kg, route oral; how it was run: as §3
[15] = Elimination rate constant in Wistar rat liver at 10 mg/kg, po after 0.5 to 72 hrs by HPLC analysis; assay type: ADME, organism-based; how it was run: as §3
[16] = Terminal half life in Wistar rat liver at 10 mg/kg, po after 0.5 to 72 hrs by HPLC analysis; assay type: ADME, organism-based; details: read-out: beta t1/2 (converted); how it was run: as §3
Liver = test: AUC (0 to 72 hrs) in Wistar rat liver at 10 mg/kg, po by HPLC analysis; assay type: ADME, organism-based; parameters: time < 72 hr, dose 10 mg/kg, route oral; details: in vivo; how it was run: as §3
[17] = Tmax in Wistar rat spleen at 10 mg/kg, po after 0.5 to 72 hrs by HPLC analysis; assay type: ADME, organism-based; how it was run: as §3
[18] = Cmax in Wistar rat spleen at 10 mg/kg, po after 0.5 to 72 hrs by HPLC analysis; assay type: ADME, organism-based; parameters: dose 10 mg/kg, route oral; how it was run: as §3
[19] = Elimination rate constant in Wistar rat spleen at 10 mg/kg, po after 0.5 to 72 hrs by HPLC analysis; assay type: ADME, organism-based; how it was run: as §3
[20] = Terminal half life in Wistar rat spleen at 10 mg/kg, po after 0.5 to 72 hrs by HPLC analysis; assay type: ADME, organism-based; details: read-out: beta t1/2 (converted); how it was run: as §3
Spleen = test: AUC (0 to 72 hrs) in Wistar rat spleen at 10 mg/kg, po by HPLC analysis; assay type: ADME, organism-based; parameters: time < 72 hr, dose 10 mg/kg, route oral; details: in vivo; how it was run: as §3
[21] = Tmax in Wistar rat lung at 10 mg/kg, po after 0.5 to 72 hrs by HPLC analysis; assay type: ADME, organism-based; how it was run: as §3
[22] = Cmax in Wistar rat lung at 10 mg/kg, po after 0.5 to 72 hrs by HPLC analysis; assay type: ADME, organism-based; parameters: dose 10 mg/kg, route oral; how it was run: as §3
[23] = Elimination rate constant in Wistar rat lung at 10 mg/kg, po after 0.5 to 72 hrs by HPLC analysis; assay type: ADME, organism-based; how it was run: as §3
[24] = Terminal half life in Wistar rat lung at 10 mg/kg, po after 0.5 to 72 hrs by HPLC analysis; assay type: ADME, organism-based; details: read-out: beta t1/2 (converted); how it was run: as §3
Lung = test: AUC (0 to 72 hrs) in Wistar rat lung at 10 mg/kg, po by HPLC analysis; assay type: ADME, organism-based; parameters: dose 10 mg/kg, time < 72 hr, route oral; details: in vivo; how it was run: as §3
[25] = Tmax in Wistar rat kidney at 10 mg/kg, po after 0.5 to 72 hrs by HPLC analysis; assay type: ADME, organism-based; how it was run: as §3
[26] = Cmax in Wistar rat kidney at 10 mg/kg, po after 0.5 to 72 hrs by HPLC analysis; assay type: ADME, organism-based; parameters: dose 10 mg/kg, route oral; how it was run: as §3

CCCCc1nc(Cl)c(C(=O)O)n1Cc1ccc(-c2ccccc2-c2noc(=O)[nH]2)cc1
IC50 [1]: 3.16 nM | Ki [1]: 2.29 nM | Activity (Rattus norvegicus [2]): 41 mmHg | Activity (Rattus norvegicus [3]): 62 mmHg | Tmax [4]: 2 h | Cmax [5]: 10.3 ng/mL | k el [6]: 1.11e-05 s⁻¹ | half-life [7]: 18.2 h | AUC(0-t) at 72 h [8]: 296 ng·h/mL | Tmax [9]: 0.5 h | Cmax [10]: 8.87 ng/g | k el [11]: 2.11e-05 s⁻¹ | half-life [12]: 9.13 h | AUC (Heart): 200.41 ng·h/g | Tmax [13]: 0.5 h | Cmax [14]: 9.56 ng/g | k el [15]: 1.94e-05 s⁻¹ | half-life [16]: 10.7 h | AUC (Liver): 260.05 ng·h/g | Tmax [17]: 4 h | Cmax [18]: 8.84 ng/g | k el [19]: 2.19e-05 s⁻¹ | half-life [20]: 8.74 h | AUC (Spleen): 275.21 ng·h/g | Tmax [21]: 1 h | Cmax [22]: 9.16 ng/g | k el [23]: 1.64e-05 s⁻¹ | half-life [24]: 12.4 h | AUC (Lung): 213.96 ng·h/g | Tmax [25]: 0.5 h | Cmax [26]: 10.5 ng/g
